G6PDH counter = L. mesenteroides G6PDH inhibition counter-screen. Purified L. mesenteroides G6PDH, diaphorase/resazurin coupled fluorescence, 45 min. inhibition, % at 5 µM. 200,000 compounds, 0.12% hits. AID 1020; in the data active = inhibition above about 50%
TbHK1 inh = blocks Trypanosoma brucei hexokinase 1 activity. AID 1430. 220,000 compounds, 0.11% hits. inhibition, % at 10 µM. recombinant TbHK1, G6PDH-coupled NADH A340;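 active = inhibition of 50% or more in the single-dose primary screen; inactive = inhibition below 50%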
PfG6PD inh = PfG6PD (Plasmodium falciparum) enzyme inhibition | PfGluPho enzyme, NADPH resazurin-diaphorase fluorescence | inhibition, % at 20 µM | 350,000 compounds, 0.78% hits;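 active = inhibition reaching at least a set limit at 20 µM in the primary screen, cut at about 59% in these data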;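 note: 0% = DMSO wells with substrate and 100% = DMSO wells lacking glucose-6-phosphate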
HKDC1 inh = HKDC1 (human) hexokinase inhibition | Q2TB90 | recombinant HKDC1, G6PDH/diaphorase resazurin coupled fluorescence | inhibition, % at 20 µM | 340,000 compounds, 0.16% hits;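 active = inhibition above about 35% when tested at 20 µM, limit read from the data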;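 note: plate controls were DMSO wells with enzyme for no effect and DMSO wells lacking enzyme for full effect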
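Assay system: recombinant HKDC1 hexokinase; detection: coupled resazurin fluorescence, excitation 525 nm, emission 613 nm; benchmarks: DMSO-plus-enzyme-mix negative control, buffer-substituted positive control; compound dosing: single 20 µM dose; schedule: 90 min at room temperature in dark; also added: glucose plus 1 mM ATP as hexokinase substrates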
Diaphorase inh = counter-screen for diaphorase-based assays: diaphorase inhibitors and chemical oxidizers; diaphorase resazurin-to-resorufin fluorescence, NADH, 16 min; bacterial (C. kluyveri) enzyme, not human; inhibition, % at 20 µM; 190,000 compounds, 0.69% hits;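 active = primary screen inhibition at 20 µM above a set limit, cut at about 50% in these data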;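 note: plate controls were DMSO with full reaction for no effect and wells lacking NADH for full effect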
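Test system: Clostridium kluyveri diaphorase enzyme / Quantity: diaphorase at 0.14 U/mL in enzyme working solution / Incubation: 16-min room-temperature incubation before reading / Benchmarks: NADH-free wells as positive control, DMSO-only neutral wells / Signal: resorufin fluorescence 544/590 nm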
* = called active by the depositor; / = no result shown. An excerpt weighted towards active compounds, which were near 1.3% of everything screened.

SMILES | G6PDH counter | TbHK1 inh | PfG6PD inh | HKDC1 inh | Diaphorase inh
COCCNC(=O)CN(C)S(=O)(=O)c1ccc(Br)cc1 | -1.0 | 2.9 | 14.0 | -5.7 | 13.8
Oc1ccc(/C=N/n2cc(-c3ccccc3)[nH]c2=S)cc1 | -12.0 | -19.4 | 37.2 | -0.6 | 53.3*
Oc1cc2c(cc1O)[C@@H](c1ccccc1)CNCC2 | 23.6 | 4.0 | 68.9* | -5.1 | 37.9
O=C(/C(=N/N=C/c1ccc(O)c(O)c1O)c1ccccc1)c1ccccc1 | 20.1 | -5.2 | -6.7 | 15.7 | 61.5*
CCn1c(=O)n(CC)c2cc(N)ccc21 | 9.6 | -1.2 | 18.1 | -8.2 | 74.8*
Cc1nn(C(=O)c2ccco2)c(C)c1Sc1ccc(Cl)cc1 | 16.8 | 5.4 | -3.5 | -2.4 | 13.5
CCn1c(SCc2nc3sc(C(=O)O)c(C)c3c(=O)[nH]2)nc2ccccc21 | 7.0 | -10.7 | -5.7 | 1.6 | 60.9*
CN(C)c1cc(N/N=C/c2ccc(Cl)cc2)nc(N(C)C)n1 | 42.9 | -2.5 | 41.6 | 10.8 | 54.5*
CN1C(=O)CSC1=Nc1ccc(Br)cc1 | / | / | -8.2 | -4.3 | /
Nc1ccc2c(c1)Nc1ccccc1CC2 | 27.5 | 0.0 | 19.8 | -0.8 | 61.5*
COn1c(C)c(C(C)=O)c2c3nonc3ccc21 | 42.0 | -6.6 | 7.0 | -10.6 | 53.2*
Cc1ccc(-c2csc(NC(=O)c3cccc(C)c3)c2C(=O)O)cc1 | / | / | 47.3 | 12.9 | /
O=[N+]([O-])C1=CC=C2C(=NC3(CCCCC3)N2O)C1=NCCc1ccccc1 | 14.9 | -6.1 | -10.6 | 0.0 | 62.9*
COc1ccc(NC(=S)NC(NC(=O)c2ccccc2Cl)C(Cl)(Cl)Cl)c([N+](=O)[O-])c1 (centres undefined) | -3.7 | 4.5 | 10.7 | -0.6 | 28.8
CC(=O)OC(C(=O)N1CCOCC1)c1c(F)cccc1F (centres undefined) | 8.2 | -2.2 | -13.3 | -2.9 | -7.4
COC1=C(OC)C(=O)C(CCCCCCCCCCO)=C(C)C1=O | 62.6* | / | / | / | 57.4*
Oc1ccc(Cl)cc1C=Nc1ccc2c3c(cccc13)CC2 | 34.1 | 13.3 | 39.8 | 5.2 | 60.2*
O=C1/C(=C/c2ccc(O)c(O)c2)SC(=S)N1Nc1ccccc1 | 4.2 | 21.2 | -2.0 | 9.1 | 56.1*
Cc1ccc(S(=O)(=O)NCCCNS(C)(=O)=O)cc1 | 6.2 | -1.2 | -0.9 | -2.7 | 2.0
Cc1ccc(-n2cccc2/C=C2\C(=N)N3N=C(c4ccco4)SC3=NC2=O)cc1 | -1.9 | -11.1 | -23.4 | 14.2 | 55.5*
O=C(Nc1ccc(Cc2ccncc2)cc1)c1cccc([N+](=O)[O-])c1 | 9.9 | 32.5 | 5.7 | -8.4 | 19.5
COc1cc(C2C(C#N)=C(N)Oc3cc(O)ccc32)cc2c1OCO2 (centres undefined) | -1.0 | -1.4 | -18.4 | 4.6 | 23.2
Cc1ccc([N+](=O)[O-])cc1-c1[nH]c(-c2ccc(O)c(O)c2)nc1-c1ccccc1 | 6.8 | -13.0 | 8.1 | 7.4 | 63.6*
CCNC(=O)C/C(C)=N/NC(=O)C1CCCCC1 | -6.6 | 16.4 | -5.6 | -6.3 | 6.2
O/C(=C\c1nc2ccccc2nc1/C=C(\O)c1ccccc1)c1ccccc1 | 50.8* | 0.9 | 34.4 | 19.1 | 23.0
SMILES | G6PDH counter | TbHK1 inh | PfG6PD inh | HKDC1 inh | Diaphorase inh
COC(=O)c1c(NC(=O)c2cccc([N+](=O)[O-])c2)sc(C(N)=O)c1C | 5.4 | -0.5 | 9.1 | -10.8 | 72.1*
CCOC(=O)c1c(C)c(C(=O)NCC2CCCO2)c(C)n1CC (centres undefined) | -0.5 | 1.5 | -2.4 | -9.1 | 11.7
Oc1ccc(CN2CCCc3ccccc32)c2cccnc12 | -14.0 | 12.0 | 19.2 | -11.9 | 77.2*
O=C1CN(C(=O)CSc2nc3c(cnn3-c3ccccc3)c(=O)[nH]2)c2ccccc2N1 | / | / | -27.1 | 9.8 | /
CCOC(=O)c1ccc(N=C2SC(C(=O)NCCc3ccccc3)CC(=O)N2C)cc1 (centres undefined) | -8.2 | -1.9 | 2.7 | -6.2 | 53.5*
CC(O)CNCc1cccc2ccccc12 (centres undefined) | 1.6 | 3.5 | -3.2 | -5.5 | 5.1
CN(C)c1ccc2c(O)cc(=O)n(C)c2c1 | 6.8 | -26.0 | 38.6 | 10.0 | 60.4*
COc1ccc(CN2CCN(c3ccccc3OC)CC2)cc1OC | / | / | -6.0 | -8.3 | /
O=c1ccc2cc(O)c(O)cc2o1 | 45.4 | -8.2 | -22.9 | -1.1 | 61.3*
CCOc1cc(/C=N/NC(=O)CCn2nc(C)cc2C)ccc1O | / | -25.8 | -9.1 | -3.8 | /
CCNC(=O)c1cc2c(=O)n3cccc(C)c3nc2n(Cc2ccc(C)cc2)c1=N | 1.1 | -7.2 | 49.4 | 0.6 | 1.0
O=C(O)CC(CCc1ccccc1)OC1OC(CO)C(O)C(O)C1O (centres undefined) | / | 72.8* | -15.4 | 0.9 | /

Screening results (PubChem BioAssay)
